For data set [1], the target named is T1, Amine oxidase [flavin-containing] A (Rattus norvegicus, UniProt P21396).
T1 sequence (P21396 whole entry): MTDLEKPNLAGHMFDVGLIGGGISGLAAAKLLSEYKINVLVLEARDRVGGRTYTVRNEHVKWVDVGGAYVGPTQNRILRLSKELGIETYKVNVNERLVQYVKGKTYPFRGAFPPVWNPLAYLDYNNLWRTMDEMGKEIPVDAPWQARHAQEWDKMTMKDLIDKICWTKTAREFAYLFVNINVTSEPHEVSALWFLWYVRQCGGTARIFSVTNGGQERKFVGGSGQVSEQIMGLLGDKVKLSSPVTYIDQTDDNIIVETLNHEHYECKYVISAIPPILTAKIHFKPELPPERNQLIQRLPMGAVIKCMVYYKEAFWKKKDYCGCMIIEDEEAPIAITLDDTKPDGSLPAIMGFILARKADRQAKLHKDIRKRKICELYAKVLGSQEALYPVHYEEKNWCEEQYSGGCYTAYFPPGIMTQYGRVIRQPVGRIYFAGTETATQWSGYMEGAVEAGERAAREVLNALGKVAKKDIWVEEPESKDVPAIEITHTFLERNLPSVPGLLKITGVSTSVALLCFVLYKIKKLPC
The experiment in a line: In vitro inhibitory concentration against Monoamine oxidase A of rat brain homogenates; value ranges from 100-340. The class given is tissue-based.

Data set [2] addresses T2, Amine oxidase [flavin-containing] B (Rattus norvegicus, UniProt P19643).
T2 sequence (P19643 whole entry): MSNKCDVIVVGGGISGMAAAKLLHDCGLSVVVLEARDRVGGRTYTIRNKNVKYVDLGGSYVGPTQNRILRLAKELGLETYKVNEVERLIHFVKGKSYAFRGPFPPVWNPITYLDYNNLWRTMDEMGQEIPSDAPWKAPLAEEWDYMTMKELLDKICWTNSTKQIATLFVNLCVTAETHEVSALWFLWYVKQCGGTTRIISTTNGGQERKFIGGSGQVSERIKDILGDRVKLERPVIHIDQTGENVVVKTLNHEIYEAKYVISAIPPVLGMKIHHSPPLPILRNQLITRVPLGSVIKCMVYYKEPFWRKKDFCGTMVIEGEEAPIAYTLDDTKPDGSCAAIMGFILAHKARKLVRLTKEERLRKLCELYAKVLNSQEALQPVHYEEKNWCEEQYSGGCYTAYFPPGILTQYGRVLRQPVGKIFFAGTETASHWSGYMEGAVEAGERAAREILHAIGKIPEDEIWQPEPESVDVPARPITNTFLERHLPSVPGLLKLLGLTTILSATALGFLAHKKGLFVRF
The experiment in a line: In vitro inhibitory concentration against Monoamine oxidase B of rat brain homogenates; value ranges from 0.07-0.59. It is filed as tissue-based. Summed up: (§1)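 Rat brain homogenate (in 0.3 M sucrose) as enzyme source; compounds diluted 10⁻²M to 10⁻⁹M in 0.05 M phosphate buffer with 0.15 μM clorgyline; preincubated 60 min at 37 °C, then 10 μM ¹⁴C-phenylethylamine added for 20 min more; stopped with citric acid; metabolites extracted into toluene/ethyl acetate, scintillation counted; activity as % of control, tranylcypromine blank.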

Data set [3] has as its target T3, Acetylcholinesterase (Homo sapiens, UniProt P22303). The experiment in a line: In vitro inhibitory concentration against purified Acetylcholinesterase of human erythrocytes; value ranges from 91.8-732.
The target of data set [4] is T4, Butyrylcholinesterase (Equus caballus, UniProt Q9N1N9). As to the kind of experiment: In vitro inhibitory concentration against Butyrylcholinesterase of horse serum; value ranges from 1.38-1.65. A digest of the protocol:
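Ellman assay followed, with 200 µM butyrylthiocholine as substrate. Runs were in triplicate with four-point dose-response curves. IC50 and fiducial limits came from log concentration versus % inhibition.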

Data set [5] concerns the target T2, Amine oxidase [flavin-containing] B. The experiment in a line: In vitro inhibitory concentration against Monoamine oxidase B of rat brain homogenates; value ranges from 150-360. The class given is tissue-based.
Data set [6] addresses T1, Amine oxidase [flavin-containing] A. The experiment in a line: In vitro inhibitory concentration against Monoamine oxidase A of rat brain homogenates; value ranges from 600-1100. It is filed as tissue-based.
For data set [7], the target named is T3, Acetylcholinesterase. As to the kind of experiment: In vitro inhibitory concentration against purified Acetylcholinesterase of human erythrocytes.
Data set [8] concerns the target T3, Acetylcholinesterase. As to the kind of experiment: In vitro inhibitory concentration against purified Acetylcholinesterase of human erythrocytes; value ranges from 22.2-56.8.
Data set [9] has as its target T1, Amine oxidase [flavin-containing] A. The experiment in a line: In vitro inhibitory concentration against Monoamine oxidase A of rat brain homogenates; value ranges from 100-310. It is filed as tissue-based.
In data set [10] the target is T2, Amine oxidase [flavin-containing] B. The experiment in a line: In vitro inhibitory concentration against Monoamine oxidase B of rat brain homogenates. It is filed as tissue-based.
The target of data set [11] is T1, Amine oxidase [flavin-containing] A. The experiment in a line: In vitro inhibitory concentration against Monoamine oxidase A of rat brain homogenates; value ranges from 11-38. It is filed as tissue-based.
The target of data set [12] is T2, Amine oxidase [flavin-containing] B. As to the kind of experiment: In vitro inhibitory concentration against Monoamine oxidase B of rat brain homogenates; value ranges from 0.19-0.26. The class given is tissue-based. Summed up:
as §1

Data set [13] deals with T1, Amine oxidase [flavin-containing] A. As to the kind of experiment: In vitro inhibitory concentration against Monoamine oxidase A of rat brain homogenates; value ranges from 0.8-1.0. The class given is tissue-based.
The target in data set [14] is T3, Acetylcholinesterase. The experiment in a line: In vitro inhibitory concentration against purified Acetylcholinesterase of human erythrocytes; value ranges from 5.6-11.9.
Data set [15] has as its target T3, Acetylcholinesterase. As to the kind of experiment: In vitro inhibitory concentration against purified Acetylcholinesterase of human erythrocytes; value ranges from 1.7-2.5.
The target of data set [16] is T2, Amine oxidase [flavin-containing] B. As to the kind of experiment: In vitro inhibitory concentration against Monoamine oxidase B of rat brain homogenates; value ranges from 0.019-0.021. It is filed as tissue-based. A digest of the protocol: as §1
Data set [17] deals with T1, Amine oxidase [flavin-containing] A. The experiment in a line: In vitro inhibitory concentration against Monoamine oxidase A of rat brain homogenates; value ranges from 0.005-0.010. It is filed as tissue-based.
The target in data set [18] is T4, Butyrylcholinesterase. As to the kind of experiment: In vitro inhibitory concentration against Butyrylcholinesterase of horse serum; value ranges from 1.54-2.83.
Data set [19] addresses T3, Acetylcholinesterase.
The nature of data set [20]: Pseudo-first order rate constant for carbamoylation of ACHE at 100 (uM) concentration. It is filed as ADME. Summed up:
(§2)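 Human erythrocyte AChE, same Ellman conditions: 200 µM […], 60 min preincubation at 37 °C, 0.1 M phosphate pH 7.4. Progressive inhibition followed at 4-5 inhibitor concentrations. Pseudo-first-order k_obs (min⁻¹) derived per concentration; apparent bimolecular carbamylation constant k_i calculated from these.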

A short description of data set [21]: Pseudo-first order rate constant for carbamoylation of ACHE at 50 (uM) concentration. The class given is ADME. A digest of the protocol: as §2
A short description of data set [22]: Pseudo-first order rate constant for carbamoylation of ACHE at 200 (uM) concentration. It is filed as ADME. A digest of the protocol:
as §2

A short description of data set [23]: Pseudo-first order rate constant for carbamoylation of ACHE at 400 (uM) concentration. The class given is ADME. Summed up: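 Pseudo-first-order rate constants kobs measured at 4-5 inhibitor concentrations following Bar-On et al. Apparent bimolecular carbamylation constant ki calculated from these.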
The nature of data set [24]: Pseudo-first order rate constant for carbamoylation of ACHE at 300 (uM) concentration. The class given is ADME. Summed up:
as §2

Data set [25] can be described thus: Bimolecular rate constant for carbamoylation of ACHE. The class given is ADME. Summed up:
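Human erythrocyte AChE preincubated with inhibitor at 37 °C in 0.1 M phosphate buffer, pH 7.4, under Ellman conditions with 200 µM […]. Pseudo-first-order rate constants (k_obs) for progressive inhibition were obtained at 4-5 inhibitor concentrations. The apparent bimolecular carbamylation constant k_i was calculated from these.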

In data set [26] the target is T3, Acetylcholinesterase. The experiment in a line: In vitro inhibitory concentration against purified Acetylcholinesterase of human erythrocytes; value ranges from 9.8-157.
Data set [27] addresses T4, Butyrylcholinesterase.
Data set [28] has as its target T1, Amine oxidase [flavin-containing] A. The experiment in a line: In vitro inhibitory concentration against Monoamine oxidase A of rat brain homogenates; value ranges from 1.0-1.8. The class given is tissue-based.
For data set [29], the target named is T2, Amine oxidase [flavin-containing] B. The experiment in a line: In vitro inhibitory concentration against Monoamine oxidase B of rat brain homogenates; value ranges from 1.6-2.9. The class given is tissue-based.
Data set [30] deals with T3, Acetylcholinesterase. The experiment in a line: In vitro inhibitory concentration against purified Acetylcholinesterase of human erythrocytes; value ranges from 1.27-1.86.
The target of data set [31] is T3, Acetylcholinesterase. As to the kind of experiment: In vitro inhibitory concentration against purified Acetylcholinesterase of human erythrocytes; value ranges from […]-[…].
In data set [32] the target is T1, Amine oxidase [flavin-containing] A. As to the kind of experiment: In vitro inhibitory concentration against Monoamine oxidase A of rat brain homogenates. It is filed as tissue-based.

pIC50: −log10 of the molar value.

Usually pIC50 stands for the IC50 on a negative log10 scale, so that one unit is a factor of ten. Low values mean a high IC50, high ones a low IC50.

T3 sequence (P22303 whole entry): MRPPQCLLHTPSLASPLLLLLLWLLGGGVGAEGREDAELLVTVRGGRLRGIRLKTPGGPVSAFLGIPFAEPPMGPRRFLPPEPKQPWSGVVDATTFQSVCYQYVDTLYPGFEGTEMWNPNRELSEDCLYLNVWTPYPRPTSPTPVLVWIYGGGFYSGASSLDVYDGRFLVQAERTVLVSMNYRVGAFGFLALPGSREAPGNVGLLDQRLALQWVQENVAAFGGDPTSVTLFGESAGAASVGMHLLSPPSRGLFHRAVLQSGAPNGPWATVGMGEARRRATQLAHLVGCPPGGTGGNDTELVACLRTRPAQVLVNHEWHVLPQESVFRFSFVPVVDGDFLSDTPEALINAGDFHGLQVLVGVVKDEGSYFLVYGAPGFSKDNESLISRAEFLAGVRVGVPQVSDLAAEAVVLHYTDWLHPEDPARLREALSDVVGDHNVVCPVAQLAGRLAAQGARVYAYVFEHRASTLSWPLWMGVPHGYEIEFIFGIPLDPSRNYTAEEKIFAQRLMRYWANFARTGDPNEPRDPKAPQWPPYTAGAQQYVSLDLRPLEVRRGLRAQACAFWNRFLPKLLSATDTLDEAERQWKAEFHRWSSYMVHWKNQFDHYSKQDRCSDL
T4 sequence (Q9N1N9 whole entry): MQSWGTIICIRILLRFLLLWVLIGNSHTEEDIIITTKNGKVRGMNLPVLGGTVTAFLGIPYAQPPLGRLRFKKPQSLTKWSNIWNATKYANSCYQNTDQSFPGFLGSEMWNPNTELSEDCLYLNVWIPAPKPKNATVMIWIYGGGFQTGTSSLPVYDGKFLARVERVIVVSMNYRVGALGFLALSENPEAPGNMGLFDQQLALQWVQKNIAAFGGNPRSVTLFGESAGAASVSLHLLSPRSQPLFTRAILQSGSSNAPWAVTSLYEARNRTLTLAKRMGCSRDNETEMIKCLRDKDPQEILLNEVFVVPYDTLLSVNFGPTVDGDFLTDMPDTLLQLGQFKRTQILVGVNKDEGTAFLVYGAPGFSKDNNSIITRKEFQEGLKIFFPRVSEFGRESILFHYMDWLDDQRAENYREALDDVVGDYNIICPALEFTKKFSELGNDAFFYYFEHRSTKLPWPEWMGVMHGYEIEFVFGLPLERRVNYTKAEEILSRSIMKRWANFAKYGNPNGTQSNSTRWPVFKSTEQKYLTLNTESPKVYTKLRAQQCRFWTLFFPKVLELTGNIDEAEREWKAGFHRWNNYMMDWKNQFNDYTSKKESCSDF

Compound `C#CCNC(C)Cc1ccccc1` (configuration not stated) showed a pIC50 in data set [1] of 3.71.
`C#CCN(C)C(C)Cc1cccc(OC(=O)N(C)CC)c1` (configuration not stated): the negative logarithm of the IC50 (pIC50) in data set [2] is 7.00; against Acetylcholinesterase [3], 3.63; against Butyrylcholinesterase [4] it was 5.82.
For the compound `C#CCNC(C)Cc1cccc(O)c1` (configuration not stated), the pIC50 was 3.64 in [5] and 3.08 in data set [6].
Compound `CC(c1cccc(OC(=O)N(C)C)c1)N(C)C` (configuration not stated) gave a pIC50 on Acetylcholinesterase [7] of 7.52.
Turning to `CCN(C)C(=O)Oc1cccc(CCN)c1`, the negative logarithm of the IC50 (pIC50) on Acetylcholinesterase [8] is 4.45; in data set [9], 3.74; in data set [10] it was below 3.00.
As to `CCN(C)C(=O)Oc1cccc(CCNC)c1`, the figures for the pIC50 in [11] and in [10] were 4.70 and below 3.00, respectively.
As to `C#CCN(C)[C@H](C)Cc1cccc(OC(=O)N(C)C2CCCCC2)c1`, the pIC50 in [12] is 6.66; in data set [13], 6.05; on Acetylcholinesterase [14], 5.10.
`C#CCN(C)[C@H](C)Cc1cccc(OC(=O)N(C)CCCCCC)c1`: at Acetylcholinesterase [15], the pIC50 is 5.70.
Take `C#CCN(C)[C@@H]1CCc2ccc(O)cc21`: the pIC50 is 7.70 in data set [16] and 8.15 in [17].
As for `C#CCN[C@@H]1CCc2ccc(OC(=O)N(C)CC)cc21.Cl`, the pIC50 against Butyrylcholinesterase [18] was 5.70; against Acetylcholinesterase [19] it was 4.50; in data set [10], below 3.00. The K obs in data set [20] was 21 min⁻¹; in [21] it was 16 min⁻¹; in [22], 32 min⁻¹; in data set [23] it was 52 min⁻¹; in [24] it was 42 min⁻¹. Further, in [25], the “Bimolecular carbamoylation rate constant (ki)” value came to 1.7 M⁻¹ s⁻¹.
Regarding `C#CCN(C)C(C)Cc1cccc(OC(=O)N(C)CCC)c1` (configuration not stated), the figures for the pIC50 against Acetylcholinesterase [26] and at Butyrylcholinesterase [27] were 4.48 and 4.64, respectively.
For the compound `C#CCNC1CCc2cccc(O)c21` (configuration not stated), the results for the pIC50 in [28] and in data set [29] were 5.89 and 5.68, respectively.
As to `CN(C)C(=O)Oc1ccc2c(c1)C(N)CCC2` (configuration not stated), the pIC50 against Acetylcholinesterase [30] was 5.83.
`CCCNC1CCc2ccc(OC(=O)N(C)CC)cc21` (configuration not stated) had a pIC50 at Acetylcholinesterase [31] of 5.44.
The compound `C#CCNC1CCc2ccc(OC(=S)N(C)CC)cc21` (configuration not stated) had a pIC50 on Acetylcholinesterase [7] below 3.30.
Regarding `CCCN(C)C(=O)Oc1cccc2c1C(N)CC2` (configuration not stated), the pIC50 was 3.00 in data set [32] and below 3.00 in [10].
For `C#CCN(C)C1CCc2cccc(OC(=O)N(C)CCC)c21` (configuration not stated), the pIC50 against Acetylcholinesterase [7] was below 3.00.

Source of the values: ChEMBL document CHEMBL1135657, “Novel dual inhibitors of AChE and MAO derived from hydroxy aminoindan and phenethylamine as potential treatment for Alzheimer's disease” (J Med Chem, 2002).
